{
  "source": "ChEMBL document CHEMBL5724801",
  "about": "“EUbOPEN Chemogenomics Library - Multiplex” (2024)",
  "key": {"[1]": {"tested_on": "HEK-293T", "test": "Multiplex assay against HEK293T", "assay_type": "toxicity, cell-based", "conditions": "human", "in_short": "(§1)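 Cells stained live at seeding with Hoechst33342, BioTracker Green Microtubule Cytoskeleton Dye, MitoTracker Red and Annexin V Alexa Fluor 680 were imaged on a CQ1 microscope at 37°C and 5% CO2 after compound addition. Their classification by CellPathfinder machine-learning gating ran from Hoechst high-intensity objects versus normal cells, to healthy, pyknosed or fragmented nuclei among normal cells, to mitotic or apoptotic among pyknosed cells. Tubulin, mitochondrial-mass and membrane-permeability phenotypes are per cents of healthy-nucleus cells.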"}, "[2]": {"tested_on": "U2OS", "test": "Multiplex assay against U2OS", "assay_type": "toxicity, cell-based", "conditions": "human", "in_short": "as §1"}, "[3]": {"conditions": "24 h, 10 µM, compound concentration 10 uM"}, "[4]": {"conditions": "48 h, 1 µM, compound concentration 1 uM"}, "[5]": {"conditions": "48 h, 10 µM, compound concentration 10 uM"}, "[6]": {"conditions": "12 h, 1 µM, compound concentration 1 uM"}, "[7]": {"conditions": "12 h, 10 µM, compound concentration 10 uM"}, "[8]": {"conditions": "24 h, 1 µM, compound concentration 1 uM"}},
  "note": "Where “and” joins values, the source holds several entries; their conditions need not be identical. Equal values may be shown once.",
  "data": [
    {"smiles": "Cc1ccc(OCC(O)C(C)NC(C)C)c2c1CCC2.Cl", "note": "(stereo not drawn)", "values": [
      {"measurement": "Population Apoptotic (%)", "setting": "[1]; [3]", "value": "46% and 50%"},
      {"measurement": "Population Fragmented Nuclei (%)", "setting": "[1]; [3]", "value": "11% and 9%"},
      {"measurement": "Population Healthy Nuclei (%)", "setting": "[1]; [3]", "value": "71% and 78%"},
      {"measurement": "Population Hoechst High Intensity Objects (%)", "setting": "[1]; [3]", "value": "5% and 11%"},
      {"measurement": "Population Membrane Permeable-Phenotype (%)", "setting": "[1]; [3]", "value": "1% and 0%"},
      {"measurement": "Population Mitochondria Different-Phenotype (%)", "setting": "[1]; [3]", "value": "53% and 60%"},
      {"measurement": "Population Mitotic Cells (%)", "setting": "[1]; [3]", "value": "53% and 50%"},
      {"measurement": "Population Normal (%)", "setting": "[1]; [3]", "value": "94% and 88%"},
      {"measurement": "Population Pyknosed Nuclei (%)", "setting": "[1]; [3]", "value": "17% and 11%"},
      {"measurement": "Population Tubulin-Different-Phenotype (%)", "setting": "[1]; [3]", "value": 47, "unit": "%"},
      {"measurement": "Total Cell Count", "setting": "[1]; [3]", "value": "334 and 399"},
      {"measurement": "Population Apoptotic (%)", "setting": "[1]; [4]", "value": "24% and 26%"},
      {"measurement": "Population Fragmented Nuclei (%)", "setting": "[1]; [4]", "value": "12% and 11%"},
      {"measurement": "Population Healthy Nuclei (%)", "setting": "[1]; [4]", "value": "79% and 81%"},
      {"measurement": "Population Hoechst High Intensity Objects (%)", "setting": "[1]; [4]", "value": "3% and 1%"},
      {"measurement": "Population Membrane Permeable-Phenotype (%)", "setting": "[1]; [4]", "value": 0, "unit": "%"},
      {"measurement": "Population Mitochondria Different-Phenotype (%)", "setting": "[1]; [4]", "value": "28% and 27%"},
      {"measurement": "Population Mitotic Cells (%)", "setting": "[1]; [4]", "value": "75% and 73%"},
      {"measurement": "Population Normal (%)", "setting": "[1]; [4]", "value": "96% and 98%"},
      {"measurement": "Population Pyknosed Nuclei (%)", "setting": "[1]; [4]", "value": "8% and 7%"},
      {"measurement": "Population Tubulin-Different-Phenotype (%)", "setting": "[1]; [4]", "value": 14, "unit": "%"},
      {"measurement": "Total Cell Count", "setting": "[1]; [4]", "value": "804 and 660"},
      {"measurement": "Population Apoptotic (%)", "setting": "[1]; [5]", "value": "40% and 34%"},
      {"measurement": "Population Fragmented Nuclei (%)", "setting": "[1]; [5]", "value": "10% and 11%"},
      {"measurement": "Population Healthy Nuclei (%)", "setting": "[1]; [5]", "value": "74% and 80%"},
      {"measurement": "Population Hoechst High Intensity Objects (%)", "setting": "[1]; [5]", "value": 5, "unit": "%"},
      {"measurement": "Population Membrane Permeable-Phenotype (%)", "setting": "[1]; [5]", "value": "0% and 1%"},
      {"measurement": "Population Mitochondria Different-Phenotype (%)", "setting": "[1]; [5]", "value": "48% and 39%"},
      {"measurement": "Population Mitotic Cells (%)", "setting": "[1]; [5]", "value": "59% and 66%"},
      {"measurement": "Population Normal (%)", "setting": "[1]; [5]", "value": 94, "unit": "%"},
      {"measurement": "Population Pyknosed Nuclei (%)", "setting": "[1]; [5]", "value": "14% and 8%"},
      {"measurement": "Population Tubulin-Different-Phenotype (%)", "setting": "[1]; [5]", "value": "43% and 41%"},
      {"measurement": "Total Cell Count", "setting": "[1]; [5]", "value": "435 and 611"},
      {"measurement": "Population Apoptotic (%)", "setting": "[2]; [6]", "value": "63% and 90%"},
      {"measurement": "Population Fragmented Nuclei (%)", "setting": "[2]; [6]", "value": "19% and 11%"},
      {"measurement": "Population Healthy Nuclei (%)", "setting": "[2]; [6]", "value": "66% and 79%"},
      {"measurement": "Population Hoechst High Intensity Objects (%)", "setting": "[2]; [6]", "value": "2% and 1%"},
      {"measurement": "Population Membrane Permeable-Phenotype (%)", "setting": "[2]; [6]", "value": "8% and 7%"},
      {"measurement": "Population Mitochondria Different-Phenotype (%)", "setting": "[2]; [6]", "value": "3% and 2%"},
      {"measurement": "Population Normal (%)", "setting": "[2]; [6]", "value": "97% and 98%"},
      {"measurement": "Population Pyknosed Nuclei (%)", "setting": "[2]; [6]", "value": "13% and 8%"},
      {"measurement": "Population Tubulin-Different-Phenotype (%)", "setting": "[2]; [6]", "value": "4% and 2%"},
      {"measurement": "Total Cell Count", "setting": "[2]; [6]", "value": "222 and 129"},
      {"measurement": "Population Apoptotic (%)", "setting": "[2]; [7]", "value": "61% and 80%"},
      {"measurement": "Population Fragmented Nuclei (%)", "setting": "[2]; [7]", "value": "30% and 11%"},
      {"measurement": "Population Healthy Nuclei (%)", "setting": "[2]; [7]", "value": "52% and 81%"},
      {"measurement": "Population Hoechst High Intensity Objects (%)", "setting": "[2]; [7]", "value": "5% and 0%"},
      {"measurement": "Population Membrane Permeable-Phenotype (%)", "setting": "[2]; [7]", "value": "14% and 9%"},
      {"measurement": "Population Mitochondria Different-Phenotype (%)", "setting": "[2]; [7]", "value": "17% and 22%"},
      {"measurement": "Population Mitotic Cells (%)", "setting": "[2]; [7]", "value": "38% and 20%"},
      {"measurement": "Population Normal (%)", "setting": "[2]; [7]", "value": "94% and 99%"},
      {"measurement": "Population Pyknosed Nuclei (%)", "setting": "[2]; [7]", "value": "16% and 7%"},
      {"measurement": "Population Tubulin-Different-Phenotype (%)", "setting": "[2]; [7]", "value": "8% and 9%"},
      {"measurement": "Total Cell Count", "setting": "[2]; [7]", "value": "215 and 137"},
      {"measurement": "Population Apoptotic (%)", "setting": "[2]; [8]", "value": "88% and 93%"},
      {"measurement": "Population Fragmented Nuclei (%)", "setting": "[2]; [8]", "value": "14% and 15%"},
      {"measurement": "Population Healthy Nuclei (%)", "setting": "[2]; [8]", "value": "75% and 73%"},
      {"measurement": "Population Hoechst High Intensity Objects (%)", "setting": "[2]; [8]", "value": "0% and 1%"},
      {"measurement": "Population Membrane Permeable-Phenotype (%)", "setting": "[2]; [8]", "value": "5% and 3%"},
      {"measurement": "Population Mitochondria Different-Phenotype (%)", "setting": "[2]; [8]", "value": "3% and 5%"},
      {"measurement": "Population Mitotic Cells (%)", "setting": "[2]; [8]", "value": "11% and 6%"},
      {"measurement": "Population Normal (%)", "setting": "[2]; [8]", "value": "100% and 98%"},
      {"measurement": "Population Pyknosed Nuclei (%)", "setting": "[2]; [8]", "value": 10, "unit": "%"},
      {"measurement": "Population Tubulin-Different-Phenotype (%)", "setting": "[2]; [8]", "value": "4% and 0%"},
      {"measurement": "Total Cell Count", "setting": "[2]; [8]", "value": "255 and 155"},
      {"measurement": "Population Apoptotic (%)", "setting": "[2]; [3]", "value": "82% and 92%"},
      {"measurement": "Population Fragmented Nuclei (%)", "setting": "[2]; [3]", "value": "26% and 14%"},
      {"measurement": "Population Healthy Nuclei (%)", "setting": "[2]; [3]", "value": "56% and 77%"},
      {"measurement": "Population Hoechst High Intensity Objects (%)", "setting": "[2]; [3]", "value": "3% and 2%"},
      {"measurement": "Population Membrane Permeable-Phenotype (%)", "setting": "[2]; [3]", "value": "10% and 12%"},
      {"measurement": "Population Mitochondria Different-Phenotype (%)", "setting": "[2]; [3]", "value": "17% and 11%"},
      {"measurement": "Population Mitotic Cells (%)", "setting": "[2]; [3]", "value": "17% and 7%"},
      {"measurement": "Population Normal (%)", "setting": "[2]; [3]", "value": "96% and 97%"},
      {"measurement": "Population Pyknosed Nuclei (%)", "setting": "[2]; [3]", "value": "17% and 8%"},
      {"measurement": "Population Tubulin-Different-Phenotype (%)", "setting": "[2]; [3]", "value": "4% and 6%"},
      {"measurement": "Total Cell Count", "setting": "[2]; [3]", "value": "230 and 172"},
      {"measurement": "Population Apoptotic (%)", "setting": "[2]; [4]", "value": "88% and 80%"},
      {"measurement": "Population Fragmented Nuclei (%)", "setting": "[2]; [4]", "value": "14% and 20%"},
      {"measurement": "Population Healthy Nuclei (%)", "setting": "[2]; [4]", "value": "73% and 69%"},
      {"measurement": "Population Hoechst High Intensity Objects (%)", "setting": "[2]; [4]", "value": "0% and 2%"},
      {"measurement": "Population Membrane Permeable-Phenotype (%)", "setting": "[2]; [4]", "value": "6% and 5%"},
      {"measurement": "Population Mitochondria Different-Phenotype (%)", "setting": "[2]; [4]", "value": "4% and 3%"},
      {"measurement": "Population Mitotic Cells (%)", "setting": "[2]; [4]", "value": "11% and 20%"},
      {"measurement": "Population Normal (%)", "setting": "[2]; [4]", "value": "99% and 97%"},
      {"measurement": "Population Pyknosed Nuclei (%)", "setting": "[2]; [4]", "value": "12% and 10%"},
      {"measurement": "Population Tubulin-Different-Phenotype (%)", "setting": "[2]; [4]", "value": "3% and 2%"},
      {"measurement": "Total Cell Count", "setting": "[2]; [4]", "value": "377 and 202"},
      {"measurement": "Population Apoptotic (%)", "setting": "[2]; [5]", "value": "82% and 77%"},
      {"measurement": "Population Fragmented Nuclei (%)", "setting": "[2]; [5]", "value": "23% and 15%"},
      {"measurement": "Population Healthy Nuclei (%)", "setting": "[2]; [5]", "value": "63% and 73%"},
      {"measurement": "Population Hoechst High Intensity Objects (%)", "setting": "[2]; [5]", "value": "4% and 0%"},
      {"measurement": "Population Membrane Permeable-Phenotype (%)", "setting": "[2]; [5]", "value": "12% and 7%"},
      {"measurement": "Population Mitochondria Different-Phenotype (%)", "setting": "[2]; [5]", "value": "12% and 4%"},
      {"measurement": "Population Mitotic Cells (%)", "setting": "[2]; [5]", "value": "17% and 22%"},
      {"measurement": "Population Normal (%)", "setting": "[2]; [5]", "value": "95% and 99%"},
      {"measurement": "Population Pyknosed Nuclei (%)", "setting": "[2]; [5]", "value": "13% and 11%"},
      {"measurement": "Population Tubulin-Different-Phenotype (%)", "setting": "[2]; [5]", "value": "6% and 3%"},
      {"measurement": "Total Cell Count", "setting": "[2]; [5]", "value": "306 and 246"}
    ]}
  ]
}
